In ChEMBL document CHEMBL2010670, “Discovery of a clinical stage multi-kinase inhibitor sodium (E)-2-{2-methoxy-5-[(2',4',6'-trimethoxystyrylsulfonyl)methyl]phenylamino}acetate (ON 01910.Na): synthesis, structure-activity relationship, and biological activity” (J Med Chem, 2011) one finds IC50 data, which are given here for 57 compounds.

Each structure is given as a SMILES string.

Common to all, as to format: functional, cell-based
Assay [1] has as its system DU-145. Nature of the assay: Cytotoxicity against human DU145 cells after 96 hrs by trypan blue exclusion assay. Conditions: Homo sapiens, DU-145, 96 h. In short, it runs like this:
(§1)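 Cells grown in DMEM or RPMI with 10% FBS and penicillin-streptomycin, seeded at 1.0 × 10⁵ cells/mL/well in 6-well dishes. Compound added at a range of concentrations 24 h after seeding. Viable cells counted by trypan blue exclusion from duplicate wells after 96 h of exposure; dose-response end point.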

Assay [2] deals with K562. Nature of the assay: Cytotoxicity against human K562 cells after 96 hrs by trypan blue exclusion assay. Conditions: Homo sapiens, K562, 96 h. In short, it runs like this:
as §1

The nature of assay [3]: Cytotoxicity against human MES-SA cells assessed as cell viability after 96 hrs by trypan blue exclusion. In short, it runs like this: as §1
Assay [4] in a line: Cytotoxicity against multidrug-resistant human MES-SA/Dx5 cells assessed as cell viability after 96 hrs by trypan blue exclusion. Conditions: MES-SA/Dx5, 96 h. In short, it runs like this: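 Cells grown in DMEM or RPMI with 10% FBS and 1 unit/mL penicillin-streptomycin, seeded at 1.0 × 10⁵ cells/mL/well in 6-well dishes; compound added 24 h later at various concentrations. After 96 h of treatment, viable cells counted by trypan blue exclusion in duplicate wells; dose-response end point.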

Take `COc1ccc(CS(=O)(=O)/C=C/c2c(OC)cc(O)cc2OC)cc1[N+](=O)[O-]`: the IC50 in assay [1] and in assay [2] was 5000 nM in each case.
In the case of `COc1cc(OC)c(/C=C/S(=O)(=O)Cc2ccc(OC)c(N[C@@H](C)C(=O)O)c2)c(OC)c1`, the IC50 (commonly the concentration that inhibits the measured activity by half) came out at 25 nM in assay [1] and 15 nM in assay [2].
For `COc1cc(OC)c(/C=C/S(=O)(=O)Cc2ccc(OC)c(NC(F)(F)C(=O)O)c2)c(OC)c1` the same measures were 150 nM and 150 nM.
For `COc1cc(OC)c(/C=C/S(=O)(=O)Cc2ccc(OC)c(NC(C(=O)O)c3ccccc3)c2)c(OC)c1` (centres undefined) the same measures were 20 nM and 15 nM.
The corresponding values for `COc1ccc(CS(=O)(=O)/C=C/c2c(OC)cccc2OC)c([N+](=O)[O-])c1` are 50000 nM and 50000 nM.
`COC(=O)C(Nc1cc(CS(=O)(=O)/C=C/c2c(OC)cc(OC)cc2OC)ccc1OC)c1ccc(Cl)cc1` (centres undefined): the IC50 in assay [1] was determined as 400 nM; in assay [2], 200 nM.
In the case of `COC(=O)C(Nc1cc(CS(=O)(=O)/C=C/c2c(OC)cc(OC)cc2OC)ccc1OC)c1ccc(OC)cc1` (centres undefined), the IC50 in assay [1] stood at 250 nM; in assay [2], 150 nM.
In the case of `COc1ccc(CS(=O)(=O)/C=C/c2cc(F)c(F)cc2F)cc1N`, the half-inhibitory concentration (IC50) in assay [1] amounted to 5000 nM; in assay [2], 15000 nM.
The corresponding values for `COc1cc(OC)c(/C=C/S(=O)(=O)Cc2ccc(OC)c(NC(C(=O)O)C(F)(F)F)c2)c(OC)c1` (centres undefined) are 20 nM and 75 nM.
The corresponding values for `COC(=O)C(Nc1cc(CS(=O)(=O)/C=C/c2c(OC)cc(OC)cc2OC)ccc1OC)C(F)(F)F` (centres undefined) are 250 nM and 250 nM.
In the case of `COc1cc(OC)c(/C=C/[S+]([O-])Cc2ccc(OC)c(N)c2)c(OC)c1` (centres undefined), the IC50 in assay [1] turned out to be 40 nM; in assay [2] it was 20 nM.
For `COc1cc(OC)c(/C=C/S(=O)(=O)Cc2ccc(F)c(N)c2)c(OC)c1` the same measures were 2500 nM and 2500 nM.
On to `COc1ccc(C(Nc2cc(CS(=O)(=O)/C=C/c3c(OC)cc(OC)cc3OC)ccc2OC)C(=O)O)cc1` (centres undefined), for which the IC50 came out at 100 nM in assay [1] and 15 nM in assay [2].
As for `COC(=O)CCNc1cc(CS(=O)(=O)/C=C/c2c(OC)cc(OC)cc2OC)ccc1OC`, the IC50 in assay [1] is 1500 nM; in assay [2], 1000 nM.
The corresponding values for `COc1cc(OC)c(/C=C/S(=O)(=O)Cc2cc(N)ccc2OC)c(OC)c1` are 7500 nM and 7500 nM.
With `COC(=O)CNc1cc(CS(=O)(=O)/C=C/c2cc(OC)c(OC)c(OC)c2)ccc1OC`, the IC50 was found to be 75000 nM in assay [1] and 30000 nM in assay [2].
For `COC(=O)C(F)(F)Nc1cc(CS(=O)(=O)/C=C/c2c(OC)cc(OC)cc2OC)ccc1OC` the same measures were 250 nM and 250 nM.
For `COc1cc(OC)c(/C=C/S(=O)(=O)Cc2ccc(OC)c([N+](=O)[O-])c2)c(OC)c1` the same measures were 2500 nM and 2500 nM.
For `COc1cc(OC)c(/C=C/SCc2ccc(OC)c(N)c2)c(OC)c1` the same measures were 50 nM and 30 nM.
Regarding `COc1cc(OC)c(/C=C/S(=O)(=O)Cc2ccc(OC)c(NCC(=O)O)c2)c(OC)c1` [RIGOSERTIB], the IC50 in assay [1] came to 75 nM; in assay [2] it was 7.5 nM.
The corresponding values for `COc1ccc(CS(=O)(=O)/C=C/c2ccccc2OC)cc1N` are 7500 nM and 7500 nM.
Take `COc1cc(OC)c(/C=C/SCc2ccc(OC)c([N+](=O)[O-])c2)c(OC)c1`: the IC50 in assay [1] and in assay [2] was 5000 nM each time.
As to `COc1ccc(/C=C/S(=O)(=O)Cc2ccc(OC)c(N)c2)c(OC)c1`, the IC50 in assay [1] and in assay [2] was 500 nM each time.
`COc1ccc(CS(=O)(=O)/C=C/c2c(OC)cc(OCCCC(=O)O)cc2OC)cc1N`: the concentration for half-maximal inhibition (IC50) in assay [1] came to 25000 nM; in assay [2], 20000 nM.
The corresponding values for `COc1cc(OC)c(/C=C/S(=O)(=O)Cc2ccc(Cl)cc2N)c(OC)c1` are 2500 nM and 2500 nM.
For `COC(=O)CNc1cc(CS(=O)(=O)/C=C/c2c(OC)cc(OC)cc2OC)ccc1OC` the same measures were 100 nM and 100 nM.
For `COc1cc(OC)c(/C=C/S(=O)(=O)Cc2ccc(OC)c(NCCC(=O)O)c2)c(OC)c1` the same measures were 5000 nM and 5000 nM.
For the compound `COC(=O)C(Nc1cc(CS(=O)(=O)/C=C/c2c(OC)cc(OC)cc2OC)ccc1OC)c1ccc(F)cc1` (centres undefined), the IC50 in assay [1] was 300 nM; in assay [2], 800 nM.
For `COC(=O)C(C)(C)Nc1cc(CS(=O)(=O)/C=C/c2c(OC)cc(OC)cc2OC)ccc1OC` the same measures were 2500 nM and 800 nM.
With `COc1ccc(/C=C/S(=O)(=O)Cc2ccc(OC)c(N)c2)cc1`, the 50% inhibitory concentration (IC50) in assay [1] and in assay [2] was 2500 nM throughout.
With `COc1ccc(CS(=O)(=O)/C=C/c2cc(OC)c(OC)c(OC)c2)cc1NCC(=O)O`, the figures for the 50% inhibitory concentration (IC50) in assay [1] and in assay [2] were 5000 nM and 3000 nM, respectively.
The corresponding values for `COc1ccc(CS(=O)(=O)/C=C/c2c(OC)cccc2OC)c(N)c1` are 750 nM and 750 nM.
For `COC(=O)C(Nc1cc(CS(=O)(=O)/C=C/c2c(OC)cc(OC)cc2OC)ccc1OC)c1ccc(Br)cc1` (centres undefined) the same measures were 300 nM and 200 nM.
The corresponding values for `COC(=O)[C@H](C)Nc1cc(CS(=O)(=O)/C=C/c2c(OC)cc(OC)cc2OC)ccc1OC` are 750 nM and 200 nM.
In the case of `COc1cc(OC)c(/C=C/S(=O)(=O)Cc2ccc(OC)c(NC(C(=O)O)c3ccc(Cl)cc3)c2)c(OC)c1` (centres undefined), the IC50 was 400 nM in assay [1] and 250 nM in assay [2].
The corresponding values for `COc1ccc(N)cc1CS(=O)(=O)/C=C/c1c(OC)cccc1OC` are 25000 nM and 25000 nM.
For `COc1cc(OC)c(/C=C/S(=O)(=O)Cc2ccc(OC)c(NC(C(=O)O)c3ccc(Br)cc3)c2)c(OC)c1` (centres undefined) the same measures were 300 nM and 200 nM.
For `COc1ccc(CS(=O)(=O)/C=C/c2c(OC)cccc2OC)cc1N` the same measures were 50 nM and 50 nM.
For `COc1ccc(CS(=O)(=O)/C=C/c2cc(OC)c(OC)cc2OC)cc1N`, the half-maximal inhibitory concentration (IC50) in assay [1] and in assay [2] was 250 nM each time.
In the case of `COc1ccc(CS(=O)(=O)/C=C/c2cc(OC)c(OC)c(OC)c2)cc1N`, the half-maximal inhibitory concentration (IC50) in assay [1] was determined as 3000 nM; in assay [2], 250 nM.
The corresponding values for `COc1ccccc1/C=C/S(=O)(=O)Cc1ccc(OC)c([N+](=O)[O-])c1` are 20000 nM and 20000 nM.
For `COc1ccc(CS(=O)(=O)/C=C/c2c(OC)cc(OC)cc2OC)c(N)c1` the same measures were 25 nM and 25 nM.
The corresponding values for `COc1cc(OC)c(/C=C/S(=O)(=O)Cc2ccc(OC)c(NC(C(=O)O)c3ccc(F)cc3)c2)c(OC)c1` (centres undefined) are 150 nM and 80 nM.
Take `COc1ccc(/C=C/S(=O)(=O)Cc2ccc(OC)c([N+](=O)[O-])c2)cc1`: the half-maximal inhibitory concentration (IC50) in assay [1] and in assay [2] was 25000 nM throughout.
`CC(=O)O[C@H]1C(=O)[C@@]2(C)[C@H]([C@H](OC(=O)c3ccccc3)[C@]3(O)C[C@H](OC(=O)[C@H](O)[C@@H](NC(=O)c4ccccc4)c4ccccc4)C(C)=C1C3(C)C)[C@]1(OC(C)=O)CO[C@@H]1C[C@@H]2O` [PACLITAXEL]: the results for the IC50 in assay [3] and in assay [4] were 4 nM and 750 nM, respectively.
Take `COc1cc(OC)c(/C=C/S(=O)(=O)Cc2ccc(Cl)c(N)c2)c(OC)c1`: the IC50 in assay [1] and in assay [2] was 10 nM each time.
For `COc1ccc(CS(=O)(=O)/C=C/c2c(OC)cccc2OC)cc1[N+](=O)[O-]`, the IC50 in assay [1] and in assay [2] was 20000 nM in each case.
On to `COc1cc(OC)c(/C=C/S(=O)(=O)Cc2ccc(Br)c([N+](=O)[O-])c2)c(OC)c1`, for which the IC50 in assay [1] and in assay [2] was 25000 nM throughout.
As for `COc1cc(OC)c(/C=C/[S+]([O-])Cc2ccc(OC)c([N+](=O)[O-])c2)c(OC)c1` (centres undefined), the IC50 in assay [1] and in assay [2] was 15000 nM throughout.
Consider `COc1ccc(OC)c(/C=C/S(=O)(=O)Cc2ccc(OC)c(N)c2)c1`, for which the IC50 in assay [1] and in assay [2] was 750 nM throughout.
As to `COc1cc(OC)c(/C=C/S(=O)(=O)Cc2ccc(F)c([N+](=O)[O-])c2)c(OC)c1`, the 50% inhibitory concentration (IC50) in assay [1] and in assay [2] was 25000 nM throughout.
For `COc1cc(OC)c(/C=C/S(=O)(=O)Cc2ccc(OC)c(NC(C)(C)C(=O)O)c2)c(OC)c1`, the half-maximal inhibitory concentration (IC50) came out at 150 nM in assay [1] and 7.5 nM in assay [2].
The corresponding values for `COc1ccc(CS(=O)(=O)/C=C/c2c(F)cc(F)cc2F)cc1N` are 2000 nM and 800 nM.
The corresponding values for `COc1cc(OC)c(/C=C/S(=O)(=O)Cc2ccc(OC)cc2[N+](=O)[O-])c(OC)c1` are 20000 nM and 20000 nM.
The corresponding values for `COc1cc(OC)c(/C=C/S(=O)(=O)Cc2ccc(Br)c(N)c2)c(OC)c1` are 750 nM and 750 nM.
With `COc1ccc(CS(=O)(=O)/C=C/c2c(OC)cc(O)cc2OC)cc1N`, the IC50 turned out to be 200 nM in assay [1] and 300 nM in assay [2].
As for `COC(=O)C(Nc1cc(CS(=O)(=O)/C=C/c2c(OC)cc(OC)cc2OC)ccc1OC)c1ccccc1` (centres undefined), the results for the IC50 in assay [1] and in assay [2] were 75 nM and 30 nM, respectively.
